Experimental findings from ChEMBL document CHEMBL1127053, “3,4-Dimethyl-4-(3-hydroxyphenyl)piperidines: opioid antagonists with potent anorectant activity” (J Med Chem, 1993) are described below.

Structures are written as SMILES. Some results are limits rather than exact numbers.

Assay [1] deals with T1, Adrenergic receptor alpha-2 (Rattus norvegicus, UniProt P22086+P19328+P22909).
T1 sequence (P22086 whole entry): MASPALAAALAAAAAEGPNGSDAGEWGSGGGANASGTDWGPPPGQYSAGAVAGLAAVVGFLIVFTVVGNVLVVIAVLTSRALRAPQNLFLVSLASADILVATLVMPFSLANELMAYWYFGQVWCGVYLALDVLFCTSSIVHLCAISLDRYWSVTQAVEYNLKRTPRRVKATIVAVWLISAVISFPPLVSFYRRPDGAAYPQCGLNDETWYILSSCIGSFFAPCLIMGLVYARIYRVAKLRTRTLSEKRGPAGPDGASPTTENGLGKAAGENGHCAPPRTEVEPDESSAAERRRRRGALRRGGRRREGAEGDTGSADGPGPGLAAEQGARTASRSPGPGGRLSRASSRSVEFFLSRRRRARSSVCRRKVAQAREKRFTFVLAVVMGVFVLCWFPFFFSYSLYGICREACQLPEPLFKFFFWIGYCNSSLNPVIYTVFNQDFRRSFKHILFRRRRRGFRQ
T1 sequence (P19328 whole entry): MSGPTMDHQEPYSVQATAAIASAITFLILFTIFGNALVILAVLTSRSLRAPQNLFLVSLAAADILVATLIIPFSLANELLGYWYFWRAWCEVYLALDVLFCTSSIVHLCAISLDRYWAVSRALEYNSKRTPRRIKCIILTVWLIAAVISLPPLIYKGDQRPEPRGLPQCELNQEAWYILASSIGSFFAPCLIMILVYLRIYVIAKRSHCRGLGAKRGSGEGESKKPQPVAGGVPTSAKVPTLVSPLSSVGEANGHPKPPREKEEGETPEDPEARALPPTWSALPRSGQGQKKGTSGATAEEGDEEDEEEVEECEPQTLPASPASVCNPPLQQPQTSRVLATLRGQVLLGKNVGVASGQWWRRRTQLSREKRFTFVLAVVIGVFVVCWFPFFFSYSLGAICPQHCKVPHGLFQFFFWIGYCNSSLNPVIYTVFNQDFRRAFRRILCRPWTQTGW
T1 sequence (P22909 whole entry): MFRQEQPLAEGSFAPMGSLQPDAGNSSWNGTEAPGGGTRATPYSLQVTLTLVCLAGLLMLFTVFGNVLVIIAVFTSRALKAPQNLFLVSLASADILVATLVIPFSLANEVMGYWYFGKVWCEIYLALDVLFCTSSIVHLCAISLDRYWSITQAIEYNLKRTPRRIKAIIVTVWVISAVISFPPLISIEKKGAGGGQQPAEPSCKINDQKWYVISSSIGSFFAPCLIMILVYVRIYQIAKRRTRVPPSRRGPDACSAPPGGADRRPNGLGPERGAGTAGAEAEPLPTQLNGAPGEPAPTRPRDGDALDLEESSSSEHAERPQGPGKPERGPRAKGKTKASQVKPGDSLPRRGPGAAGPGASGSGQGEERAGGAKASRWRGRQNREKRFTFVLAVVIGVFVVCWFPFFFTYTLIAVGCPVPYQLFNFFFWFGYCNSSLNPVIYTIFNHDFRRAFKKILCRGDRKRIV
Kind of assay: Tested for affinity against alpha-2-adrenergic using [3H]clonidine in rat brain. It counts as tissue-based. In outline:
(§1)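 Radioligand binding in cortical membranes from male Sprague-Dawley rats (110-150 g). Ligands: [3H]serotonin for 5-HT1, [3H]QNB for muscarinic, [3H]WB4101 for α1, [3H]clonidine for α2, [3H]dihydroalprenolol for β-adrenergic.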

The target of assay [2] is Delta-type opioid receptor (Mus musculus) (UniProt P32300). To be noted: Vas deferens; 2 nM.
Sequence of Delta-type opioid receptor (Mus musculus) (P32300 whole entry): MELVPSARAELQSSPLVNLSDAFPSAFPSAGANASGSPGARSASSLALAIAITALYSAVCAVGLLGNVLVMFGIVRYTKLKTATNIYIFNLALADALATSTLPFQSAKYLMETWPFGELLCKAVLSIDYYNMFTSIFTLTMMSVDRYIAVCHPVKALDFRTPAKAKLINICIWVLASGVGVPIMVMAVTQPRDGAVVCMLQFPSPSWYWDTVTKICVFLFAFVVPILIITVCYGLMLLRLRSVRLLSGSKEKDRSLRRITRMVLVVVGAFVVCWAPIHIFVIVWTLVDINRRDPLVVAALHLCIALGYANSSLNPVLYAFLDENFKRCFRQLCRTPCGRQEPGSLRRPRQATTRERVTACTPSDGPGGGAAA
Assay [3] can be described thus: Tested for affinity against phencyclidine using [3H]phencyclidine in rat brain. It counts as tissue-based.
Assay [4] has as its target Muscarinic acetylcholine receptor. Nature of the assay: Tested for affinity against muscarinic acetylcholine using [3H]quinuclidinyl benzylate in rat brain. It counts as tissue-based. In outline: as §1
The subject of a further assay is Rattus norvegicus. Nature of the assay: Tested for concentration required to reduce the food consumption by 20 % subcutaneously. To be noted: Rattus norvegicus, sc; read-out: ED50. It counts as functional. The method, boiled down: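 Obese Zucker rats, 3-4 months old, trained to eat only 8 am-4 pm. Groups of 4 (2 male, 2 female), with one saline control group daily. Compound in saline with 10% DMSO, given sc on 3 consecutive days, typical doses 5.0-0.08 mg/kg (0.02-20 in some cases). Intake measured over the first 4 h. ED20 from regression of the linear portion of the dose-response curve.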

For assay [5], the target named is Kappa-type opioid receptor (Mus musculus) (UniProt P33534). Nature of the assay: Antagonist activity towards U50 488 induced kappa opioid receptor by mouse writhing assay at 2.5 mg/kg subcutaneously. It counts as functional, organism-based. Details: dose 2.5 mg/kg. The method, boiled down: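 Mouse acetic acid writhing: 0.6% acetic acid ip, writhes counted for 10 min starting 5 min after injection. 5 mice/point, ≥5 doses varied 2-fold, each mouse used once. AD50 = antagonist dose reducing agonist-induced writhing inhibition to 50%.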
Sequence of Kappa-type opioid receptor (Mus musculus) (P33534 whole entry): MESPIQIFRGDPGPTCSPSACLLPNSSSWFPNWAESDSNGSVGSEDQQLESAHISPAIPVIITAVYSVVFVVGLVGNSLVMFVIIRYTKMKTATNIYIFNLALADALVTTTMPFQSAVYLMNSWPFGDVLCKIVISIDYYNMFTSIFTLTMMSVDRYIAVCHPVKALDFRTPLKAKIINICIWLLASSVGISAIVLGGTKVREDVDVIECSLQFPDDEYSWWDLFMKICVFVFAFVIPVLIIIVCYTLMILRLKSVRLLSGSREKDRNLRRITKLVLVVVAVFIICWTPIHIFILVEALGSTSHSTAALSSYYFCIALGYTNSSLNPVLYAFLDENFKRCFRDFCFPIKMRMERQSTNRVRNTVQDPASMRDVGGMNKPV

The nature of assay [6]: Tested for affinity against serotonin 5-HT1 receptor using [3H]5-HT in rat brain. It counts as tissue-based. The method, boiled down: as §1
The target of assay [7] is Kappa-type opioid receptor (Cavia porcellus) (UniProt P41144). The conditions noted are these: Ileum, 2 nM.
Sequence of Kappa-type opioid receptor (Cavia porcellus) (P41144 whole entry): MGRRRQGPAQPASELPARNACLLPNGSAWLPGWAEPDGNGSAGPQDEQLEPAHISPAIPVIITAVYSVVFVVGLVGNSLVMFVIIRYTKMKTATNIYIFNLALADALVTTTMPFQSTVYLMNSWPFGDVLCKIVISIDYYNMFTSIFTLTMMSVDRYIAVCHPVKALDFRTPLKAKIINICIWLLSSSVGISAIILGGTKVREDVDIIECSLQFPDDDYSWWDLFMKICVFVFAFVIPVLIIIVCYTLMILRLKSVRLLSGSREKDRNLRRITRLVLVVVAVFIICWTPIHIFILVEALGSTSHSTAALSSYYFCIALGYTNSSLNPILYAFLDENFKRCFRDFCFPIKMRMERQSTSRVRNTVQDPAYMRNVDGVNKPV
The target of a further assay is D(1A) dopamine receptor (Rattus norvegicus, UniProt P18901). Nature of the assay: Tested for affinity against dopamine D1 receptor using [3H]SCH-23,390 in rat brain. It counts as tissue-based.
Sequence of D(1A) dopamine receptor (P18901 whole entry): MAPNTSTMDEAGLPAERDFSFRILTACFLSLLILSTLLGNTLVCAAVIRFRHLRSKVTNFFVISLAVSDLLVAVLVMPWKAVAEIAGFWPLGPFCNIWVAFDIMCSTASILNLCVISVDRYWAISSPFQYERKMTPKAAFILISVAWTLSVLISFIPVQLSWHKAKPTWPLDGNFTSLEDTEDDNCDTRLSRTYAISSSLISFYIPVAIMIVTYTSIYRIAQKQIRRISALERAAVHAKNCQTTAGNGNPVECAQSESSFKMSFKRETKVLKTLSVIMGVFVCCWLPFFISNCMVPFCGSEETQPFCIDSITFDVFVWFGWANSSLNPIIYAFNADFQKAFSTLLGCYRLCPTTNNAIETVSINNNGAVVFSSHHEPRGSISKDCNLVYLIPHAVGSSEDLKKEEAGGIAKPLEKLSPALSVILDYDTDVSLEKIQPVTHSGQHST

With `C[C@H]1CN(CC[C@H](O)C2CCCCC2)CC[C@@]1(C)c1cccc(O)c1`, the half-maximal inhibitory concentration (IC50) in assay [1] is above 5 µM; in assay [3] it was above 1 µM; in assay [4], above 10 µM; in assay [6] it was above 1 µM; against D(1A) dopamine receptor it was above 1 µM. The Ke worked out at 1.64 nM in [2] and 0.31 nM in assay [7]. The ED50 in the assay on Rattus norvegicus came to 0.04 mg/kg. Moreover, the AD50 in assay [5] came to 0.05 mg/kg.
